Test results published in ChEMBL document CHEMBL5058577, “EUbOPEN Chemogenomics Library 2 (Multiplex)” (2022).

Tested on: Fibroblast
Assay: Multiplex assay against human fibroblast
Assay type: toxicity, cell-based
Method in brief: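 Cells were classed with CellPathfinder machine-learning gating, first as Hoechst high-intensity objects or normal cells, then (normal cells) as healthy, pyknosed or fragmented nuclei, and finally (pyknosed cells) as mitotic or apoptotic. Staining of live cells at seeding used Hoechst33342, BioTracker Green Microtubule Cytoskeleton Dye, MitoTracker Red and Annexin V Alexa Fluor 680, with imaging on a CQ1 microscope at 37°C and 5% CO2 after compound addition. Tubulin, mitochondrial-mass and membrane-permeability phenotypes are per cents of healthy-nucleus cells.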

[1] = 12 h, 1 µM, compound concentration 1 uM, replicate 1
[2] = 12 h, 1 µM, compound concentration 1 uM, replicate 2
[3] = 12 h, 10 µM, compound concentration 10 uM, replicate 1
[4] = 12 h, 10 µM, compound concentration 10 uM, replicate 2
[5] = 24 h, 1 µM, compound concentration 1 uM, replicate 1
[6] = 24 h, 1 µM, compound concentration 1 uM, replicate 2
[7] = 24 h, 10 µM, compound concentration 10 uM, replicate 1
[8] = 24 h, 10 µM, compound concentration 10 uM, replicate 2
[9] = 48 h, 1 µM, compound concentration 1 uM, replicate 1
[10] = 48 h, 1 µM, compound concentration 1 uM, replicate 2
[11] = 48 h, 10 µM, compound concentration 10 uM, replicate 1
[12] = 48 h, 10 µM, compound concentration 10 uM, replicate 2

Compound: COc1cc(C(=O)N(CCCc2ccccc2)Cc2ccc(CC(=O)O)cc2)cc(OC)c1C
- Population Apoptotic (%) [1]: 63%
- Population Fragmented Nuclei (%) [1]: 14%
- Population Healthy Nuclei (%) [1]: 73%
- Population Hoechst High Intensity Objects (%) [1]: 2%
- Population Membrane Permeable-Phenotype (%) [1]: 0%
- Population Mitochondria Different-Phenotype (%) [1]: 0%
- Population Mitotic Cells (%) [1]: 36%
- Population Normal (%) [1]: 97%
- Population Pyknosed Nuclei (%) [1]: 12%
- Population Tubulin-Different-Phenotype (%) [1]: 15%
- Total Cell Count [1]: 160
- Population Apoptotic (%) [2]: 42%
- Population Fragmented Nuclei (%) [2]: 37%
- Population Healthy Nuclei (%) [2]: 45%
- Population Hoechst High Intensity Objects (%) [2]: 4%
- Population Membrane Permeable-Phenotype (%) [2]: 11%
- Population Mitochondria Different-Phenotype (%) [2]: 5%
- Population Mitotic Cells (%) [2]: 57%
- Population Normal (%) [2]: 95%
- Population Pyknosed Nuclei (%) [2]: 16%
- Population Tubulin-Different-Phenotype (%) [2]: 36%
- Total Cell Count [2]: 176
- Population Apoptotic (%) [3]: 41%
- Population Fragmented Nuclei (%) [3]: 16%
- Population Healthy Nuclei (%) [3]: 70%
- Population Hoechst High Intensity Objects (%) [3]: 2%
- Population Membrane Permeable-Phenotype (%) [3]: 0%
- Population Mitochondria Different-Phenotype (%) [3]: 5%
- Population Mitotic Cells (%) [3]: 58%
- Population Normal (%) [3]: 97%
- Population Pyknosed Nuclei (%) [3]: 12%
- Population Tubulin-Different-Phenotype (%) [3]: 28%
- Total Cell Count [3]: 197
- Population Apoptotic (%) [4]: 45%
- Population Fragmented Nuclei (%) [4]: 25%
- Population Healthy Nuclei (%) [4]: 61%
- Population Hoechst High Intensity Objects (%) [4]: 4%
- Population Membrane Permeable-Phenotype (%) [4]: 7%
- Population Mitochondria Different-Phenotype (%) [4]: 4%
- Population Mitotic Cells (%) [4]: 54%
- Population Normal (%) [4]: 95%
- Population Pyknosed Nuclei (%) [4]: 13%
- Population Tubulin-Different-Phenotype (%) [4]: 47%
- Total Cell Count [4]: 181
- Population Apoptotic (%) [5]: 68%
- Population Fragmented Nuclei (%) [5]: 11%
- Population Healthy Nuclei (%) [5]: 77%
- Population Hoechst High Intensity Objects (%) [5]: 1%
- Population Membrane Permeable-Phenotype (%) [5]: 0%
- Population Mitochondria Different-Phenotype (%) [5]: 0%
- Population Mitotic Cells (%) [5]: 31%
- Population Normal (%) [5]: 98%
- Population Pyknosed Nuclei (%) [5]: 10%
- Population Tubulin-Different-Phenotype (%) [5]: 13%
- Total Cell Count [5]: 156
- Population Apoptotic (%) [6]: 52%
- Population Fragmented Nuclei (%) [6]: 44%
- Population Healthy Nuclei (%) [6]: 41%
- Population Hoechst High Intensity Objects (%) [6]: 4%
- Population Membrane Permeable-Phenotype (%) [6]: 1%
- Population Mitochondria Different-Phenotype (%) [6]: 6%
- Population Mitotic Cells (%) [6]: 48%
- Population Normal (%) [6]: 95%
- Population Pyknosed Nuclei (%) [6]: 13%
- Population Tubulin-Different-Phenotype (%) [6]: 28%
- Total Cell Count [6]: 189
- Population Apoptotic (%) [7]: 55%
- Population Fragmented Nuclei (%) [7]: 12%
- Population Healthy Nuclei (%) [7]: 76%
- Population Hoechst High Intensity Objects (%) [7]: 1%
- Population Membrane Permeable-Phenotype (%) [7]: 1%
- Population Mitochondria Different-Phenotype (%) [7]: 6%
- Population Mitotic Cells (%) [7]: 45%
- Population Normal (%) [7]: 98%
- Population Pyknosed Nuclei (%) [7]: 10%
- Population Tubulin-Different-Phenotype (%) [7]: 25%
- Total Cell Count [7]: 192
- Population Apoptotic (%) [8]: 40%
- Population Fragmented Nuclei (%) [8]: 25%
- Population Healthy Nuclei (%) [8]: 61%
- Population Hoechst High Intensity Objects (%) [8]: 4%
- Population Membrane Permeable-Phenotype (%) [8]: 5%
- Population Mitochondria Different-Phenotype (%) [8]: 0%
- Population Mitotic Cells (%) [8]: 59%
- Population Normal (%) [8]: 96%
- Population Pyknosed Nuclei (%) [8]: 13%
- Population Tubulin-Different-Phenotype (%) [8]: 41%
- Total Cell Count [8]: 175
- Population Apoptotic (%) [9]: 90%
- Population Fragmented Nuclei (%) [9]: 21%
- Population Healthy Nuclei (%) [9]: 72%
- Population Hoechst High Intensity Objects (%) [9]: 1%
- Population Membrane Permeable-Phenotype (%) [9]: 0%
- Population Mitochondria Different-Phenotype (%) [9]: 0%
- Population Mitotic Cells (%) [9]: 10%
- Population Normal (%) [9]: 98%
- Population Pyknosed Nuclei (%) [9]: 6%
- Population Tubulin-Different-Phenotype (%) [9]: 17%
- Total Cell Count [9]: 168
- Population Apoptotic (%) [10]: 52%
- Population Fragmented Nuclei (%) [10]: 50%
- Population Healthy Nuclei (%) [10]: 41%
- Population Hoechst High Intensity Objects (%) [10]: 2%
- Population Membrane Permeable-Phenotype (%) [10]: 3%
- Population Mitochondria Different-Phenotype (%) [10]: 9%
- Population Mitotic Cells (%) [10]: 47%
- Population Normal (%) [10]: 97%
- Population Pyknosed Nuclei (%) [10]: 8%
- Population Tubulin-Different-Phenotype (%) [10]: 40%
- Total Cell Count [10]: 211
- Population Apoptotic (%) [11]: 77%
- Population Fragmented Nuclei (%) [11]: 25%
- Population Healthy Nuclei (%) [11]: 65%
- Population Hoechst High Intensity Objects (%) [11]: 2%
- Population Membrane Permeable-Phenotype (%) [11]: 1%
- Population Mitochondria Different-Phenotype (%) [11]: 5%
- Population Mitotic Cells (%) [11]: 22%
- Population Normal (%) [11]: 97%
- Population Pyknosed Nuclei (%) [11]: 9%
- Population Tubulin-Different-Phenotype (%) [11]: 32%
- Total Cell Count [11]: 195
- Population Apoptotic (%) [12]: 58%
- Population Fragmented Nuclei (%) [12]: 38%
- Population Healthy Nuclei (%) [12]: 54%
- Population Hoechst High Intensity Objects (%) [12]: 5%
- Population Membrane Permeable-Phenotype (%) [12]: 5%
- Population Mitochondria Different-Phenotype (%) [12]: 3%
- Population Mitotic Cells (%) [12]: 41%
- Population Normal (%) [12]: 94%
- Population Pyknosed Nuclei (%) [12]: 6%
- Population Tubulin-Different-Phenotype (%) [12]: 46%
- Total Cell Count [12]: 187
